We go through 4 molecules from ChEMBL document CHEMBL1250464, “The marine sponge metabolite mycothiazole: a novel prototype mitochondrial complex I inhibitor” (Bioorg Med Chem, 2010).

The structures appear in SMILES notation. Calls of active or inactive are those of the source. The rule behind the calls is not given here.

In series [1] the test system is T47D. As to the kind of experiment: Reduction of hypoxia-induced secreted VEGF protein level in human T47D cells after 16 hrs by ELISA. Format: functional, cell-based. The method, boiled down:
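T47D cells exposed to 1% O2 or 10 μM 1,10-phenanthroline for 16 h with or without compound. Secreted VEGF in conditioned medium measured by ELISA and normalized to cellular protein (micro BCA). Mean with SD, N = 3. One-way ANOVA with Bonferroni post hoc test.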
Background: An ELISA detects its analyte on a solid surface through an enzyme-linked reagent.

The subject of series [2] is T47D. As to the kind of experiment: Inhibition of hypoxia-induced HIF-1 activation in human T47D cells at 0.1 to 1000 nM by luciferase reporter gene assay. Format: cell-based. In a few lines: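 T47D cells (DMEM/F12, 10% FBS) carrying the pHRE3-TK-Luc HIF-1 luciferase reporter were exposed to hypoxia (1% O₂) for 16 h with compound at 0.1, 0.3, 1, 3, 10, 30, 100 and 1000 nM. Cycloheximide at 100 μM served as positive control. Data are from one representative triplicate experiment, mean ± SD.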
(In general: A reporter such as luciferase makes a cellular process visible.)

The subject of series [3] is T47D. Kind of series: Inhibition of 1,10-phenanthroline-induced HIF-1 activation in human T47D cells at up to 10 uM by luciferase reporter gene assay. The series is classed as cell-based. The method, boiled down: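 T47D cells carrying the pHRE3-TK-Luc HIF-1 luciferase reporter. HIF-1 induced chemically with 10 μM 1,10-phenanthroline. Compound tested at concentrations up to 10 μM.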

In series [4] the test system is T47D. As to the kind of experiment: Reduction of hypoxia-induced VEGF mRNA expression in human T47D cells treated after 16 hrs of hypoxia by RT-PCR analysis. Format: functional, cell-based. The method, boiled down: (§1)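 T47D cells held at 1% O2 for 16 h with or without compound. Total RNA measured by real-time RT-PCR, normalized to 18S rRNA, and expressed relative to the normoxic control. Mean of two independent experiments.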

Series [5] has as its system T47D. As to the kind of experiment: Reduction of hypoxia-induced GLUT1 mRNA expression in human T47D cells treated after 16 hrs of hypoxia by RT-PCR analysis. The series is classed as functional, cell-based. The method, boiled down: as §1
In series [6] the test system is T47D. Kind of series: Inhibition of tumor angiogenesis in human T47D cells in conditioned medium at 10 nM treated after 16 hrs of hypoxia by HUVEC-based tube formation assay. The series is classed as functional, cell-based. The method, boiled down: (§2)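 Conditioned media collected from T47D cells treated for 16 h, normoxic or hypoxic (1% O2), with or without compound (10 nM). Media applied to HUVECs for tube formation. Relative tube length and branching points counted in three random fields, mean with SD. One-way ANOVA with Bonferroni post hoc test.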

Series [7] has as its system T47D. Kind of series: Inhibition of tumor angiogenesis in human T47D cells in normoxic conditioned medium at 10 nM by HUVEC-based tube formation assay. The series is classed as functional, cell-based. The method, boiled down:
as §2

Series [8] has as its system T47D. As to the kind of experiment: Inhibition of hypoxia-induced HIF-1alpha protein accumulation in human T47D cell nucleus at 10 to 100 nM treated after 4 hrs of hypoxia by Western blotting. Format: functional, cell-based. In a few lines:
(§3)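 Nuclear extracts prepared from T47D cells held at 1% O2 for 4 h with or without compound. HIF-1α and HIF-1β protein levels determined by western blot.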
Background: Immunoblotting shows a protein as a band on a membrane.

In series [9] the test system is T47D. As to the kind of experiment: Inhibition of hypoxia-induced HIF-1beta protein accumulation in human T47D cell nucleus at 10 to 100 nM treated after 4 hrs of hypoxia by Western blotting. The series is classed as functional, cell-based. The method, boiled down: as §3
Series [10] concerns T47D. As to the kind of experiment: Inhibition of oxygen consumption in human T47D cells. The series is classed as functional, cell-based. In a few lines:
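Oxygen consumption measured with a Clark-type electrode in non-permeabilized T47D cells. Rotenone served as the complex I reference. Data given as % inhibition versus untreated control, averaged over three independent experiments with SD.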

Series [11] relates to T47D. Kind of series: Inhibition of electron transport protein complex 2-mediated cellular respiration in digitonin-permeabilized human T47D cells at 10 to 30 nM presence of succinate. The series is classed as cell-based. In a few lines:
(§4)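 Clark-type oxygen electrode used to follow O2 consumption in T47D cells permeabilized with 10 μM digitonin. Substrates and inhibitors added one after another at set times. For complex I, respiration was started with malate/pyruvate, compound (10 nM) was added, then succinate was added to feed complex II.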

Series [12] deals with T47D. As to the kind of experiment: Inhibition of electron transport protein complex 3-mediated cellular respiration in digitonin-permeabilized human T47D cells at 10 to 30 nM presence of succinate. The series is classed as cell-based. The method, boiled down:
as §4

Series [13] deals with T47D. Kind of series: Inhibition of electron transport protein complex 4-mediated cellular respiration in digitonin-permeabilized human T47D cells at 10 to 30 nM presence of succinate. Format: cell-based.
Series [14] concerns T47D. Kind of series: Inhibition of electron transport protein complex 1-mediated cellular respiration in digitonin-permeabilized human T47D cells at 10 nM presence of succinate. The series is classed as cell-based. In a few lines:
as §4

For series [15], the system named is T47D. As to the kind of experiment: Cytotoxicity against human T47D cells assessed as inhibition of cell proliferation after 48 hrs by SRB assay relative to control. The series is classed as functional. Also on record: scale not given: the % may be the effect or the level left.
A further series has as its system MDA-MB-231. Kind of series: Cytotoxicity against human MDA-MB-231 cells assessed as inhibition of cell proliferation after 48 hrs by SRB assay. The series is classed as functional, cell-based.
The nature of series [16]: Neurotoxicity in Wistar rat cerebellar granule neurons assessed as cell death at 10 nM after 24 hrs using propidium iodide and Hoescht 33342 staining. Format: toxicity, cell-based. The note with it: neuron, 0.01 µM. In a few lines:
(§5)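 Primary cerebellar granule neurons from 6-7-day-old Wistar rat pups, cultured 6-10 days at 37 °C. Cells exposed to compound for 24 h, then stained 20 min with Hoechst 33342 (5 μg/mL) and propidium iodide (1 μg/mL) in pH 7.3 buffer. At least 100 cells scored per treatment. Scoring: PI+ = late apoptotic/necrotic; PI− with condensed or fragmented nuclei = apoptotic; PI− with swollen, fragmented nuclei = early necrotic.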

Series [17] in a line: Neurotoxicity in Wistar rat cerebellar granule neurons assessed as apoptotic cells at 0.01 uM after 24 hrs using propidium iodide and Hoescht 33342 staining. Format: toxicity, cell-based. The note with it: neuron. The method, boiled down:
as §5

Series [18] in a line: Neurotoxicity in Wistar rat cerebellar granule neurons assessed as attached dead cells at 0.1 uM after 24 hrs using propidium iodide and Hoescht 33342 staining. The series is classed as toxicity, cell-based. Conditions: neuron. In a few lines:
as §5

Series [19] concerns T47D. As to the kind of experiment: Reduction of hypoxia-induced VEGF mRNA expression in human T47D cells at 0.1 uM treated after 16 hrs of hypoxia by RT-PCR analysis. Format: functional, cell-based. In a few lines: (§6)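 T47D cells were held at 1% O₂ for 16 h with or without compound. Total RNA was isolated and target mRNA was quantified by real-time RT-PCR, normalized to 18S rRNA, and expressed relative to the normoxic control. Values are averages of two independent experiments.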

Series [20] deals with T47D. Kind of series: Reduction of hypoxia-induced GLUT1 mRNA expression in human T47D cells at 0.1 uM treated after 16 hrs of hypoxia by RT-PCR analysis. Format: functional, cell-based. In a few lines:
as §6

Series [21] concerns T47D. As to the kind of experiment: Inhibition of electron transport protein complex 1-mediated cellular respiration in digitonin-permeabilized human T47D cells at 30 nM presence of succinate. Format: cell-based.

`C=CC/C=C\Cc1csc(C(C)(C)[C@H](O)C/C=C\C(=C)CCNC(=O)OC)n1` [MYCOTHIAZOLE]: the result in the series with T47D [1] and in the series with MDA-MB-231 was Active. Besides, the inhibition entry with T47D [2], in the series on T47D [6], in the series with T47D [8] and in the series on T47D [14] was “Active” each time. In addition, the inhibition entry in the series with T47D [3], in the series with T47D [7], in the series with T47D [9], in the series on T47D [11], in the series on T47D [12] and in the series with T47D [13] was “inactive” throughout. Moreover, the inhibition entry in the series with T47D [4], in the series with T47D [5] and with T47D [10] was “Dose-dependent effect” throughout. In addition, the Activity in the series on T47D [15] is 55%; in [16], “Toxic”; in series [17], 85%.
Regarding `C=CC/C=C\Cc1csc(C(C)(C)[C@@H](C/C=C\C(=C)CCNC(=O)OC)OC(C)=O)n1`, in the series on T47D [2], the inhibition entry was “Active”. In addition, the inhibition entry in the series on T47D [4] and in the series with T47D [5] was “Dose-dependent effect” throughout. Also, the Activity with T47D [15] stood at 55%. Besides, the result in the series with MDA-MB-231 was Active.
Turning to `C=C(C)[C@H]1Cc2c(ccc3c2O[C@@H]2COc4cc(OC)c(OC)cc4[C@@H]2C3=O)O1` [ROTENONE], the Activity result in [16] was “Toxic”; in series [18], 60%.
As to `C=CC/C=C\Cc1csc(C(C)(C)[C@H](O)C/C=C/C(O)(CO)CCNC(=O)OC)n1` (stereo not given in full), the inhibition result with T47D [2], in the series with T47D [19] and in the series with T47D [20] was “inactive” in each case. The inhibition entry in the series on T47D [21] was “Active”. Moreover, the outcome in the series with MDA-MB-231 was Active.
